The results in this text go back to ChEMBL document CHEMBL5244268, “Preventing Candida albicans biofilm formation using aromatic-rich piperazines” (Bioorg Med Chem, 2020).

The test system of assay [1] is Candida albicans. Nature of the assay: Antibiofilm activity against Candida albicans ATCC 28366 incubated for 24 to 48 hrs by crystal violet staining based absorbance spectrometry analysis. The assay is classed as functional, organism-based. The following applies: time 24-48 hrs. The method, boiled down: (§1)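 Overnight cultures (37 °C, aerobic, Sabouraud pH 7.0) adjusted to OD660 0.2, mixed 1:1 with two-fold serial dilutions in medium and incubated at 37 °C. Biofilm stained with crystal violet, dye released in 75% ethanol, A550 read. Growth relative to compound-free wells (100%) after blank subtraction. At least two independent experiments in triplicate, t test.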

For assay [2], the system named is Candida albicans. The experiment in a line: Antifungal activity against Candida albicans ATCC 28366 assessed as reduction in fungal growth incubated for 24 hrs by plate count determination. The assay is classed as functional, organism-based.
Assay [3] has as its system Candida albicans. The experiment in a line: Antifungal activity against Candida albicans ATCC 28366 assessed as reduction in fungal growth at up to 64 ug/ml incubated for 24 hrs by plate count determination. Format: functional, organism-based. Conditions: dose <= 64.0 µg/ml.
The test system of assay [4] is Candida albicans. The experiment in a line: Antibiofilm activity against Candida albicans ATCC 28366 assessed as disruption of preformed biofilm incubated for 12 hrs by crystal violet staining based absorbance spectrometry analysis. The assay is classed as functional, organism-based. In a few lines: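 Mature biofilms grown 36 to 48 h in Sabouraud pH 7.0 without compound; medium and free cells removed, rinsed with 50 mM PBS pH 7.0, then two-fold serial dilutions in PBS added for 12 h at 37 °C. Residual biofilm stained with crystal violet, dye released in 75% ethanol, A550 read. PBS-treated biofilms as controls.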

Assay [5] concerns Candida albicans. Nature of the assay: Antibiofilm activity against Candida albicans ATCC 28366 assessed as inhibition of biofilm formation at 0.5 to 32 ug/ml incubated for 24 to 48 hrs by crystal violet staining based absorbance spectrometry analysis. The assay is classed as functional, organism-based. The following applies: dose 0.5-32 µg/ml, time 24-48 hrs. In a few lines: as §1

Assay [6] has as its system Candida albicans. The experiment in a line: Antifungal activity against Candida albicans ATCC 28366 assessed as inhibition of fungal growth incubated for 24 hrs by plate count determination. The assay is classed as functional. In a few lines: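 Biofilm-assay setup (Sabouraud pH 7.0, inoculum OD660 0.2, serial two-fold dilutions, 37 °C). […] Highest value kept when replicates differ. At least two independent experiments in triplicate.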

In assay [7] the test system is Candida albicans. The experiment in a line: Antibiofilm activity against Candida albicans ATCC 28366 at up to 96 ug/ml incubated for 24 to 48 hrs by crystal violet staining based absorbance spectrometry analysis. Format: functional, organism-based. The following applies: dose <= 96.0 µg/ml, time 24-48 hrs. In a few lines:
as §1

In assay [8] the test system is Candida albicans. Nature of the assay: Fungicidal activity against Candida albicans ATCC 28366 assessed as prevention of colony formation incubated for 24 hrs. The assay is classed as functional.
Assay [9] has as its system Candida albicans. Nature of the assay: Antibiofilm activity against Candida albicans ATCC 28366 assessed as inhibition of biofilm formation at 2 ug/ml incubated for 24 to 48 hrs by crystal violet staining based absorbance spectrometry analysis. Format: functional, organism-based. The following applies: dose 2.0 µg/ml, time 24-48 hrs. In a few lines:
as §1

Assay [10] concerns Candida albicans. The experiment in a line: Antibiofilm activity against Candida albicans LAM-1 assessed as reduction in fungal growth at 1 to 4 ug/ml incubated for 4 hrs in spider medium by plate count determination. The following applies: dose 1-4 µg/ml. Format: functional, organism-based. The method, boiled down: (§2)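 After the 4 h, 37 °C morphogenesis incubation in Spider medium (YPD overnight inoculum, 50 µL into 5 mL), OD660 measured to follow fungal growth; C. albicans viability confirmed by plate count.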

In assay [11] the test system is Candida albicans. The experiment in a line: Antibiofilm activity against Candida albicans ATCC 28366 assessed as reduction in fungal growth at 1 to 4 ug/ml incubated for 4 hrs in spider medium by plate count determination. Format: functional, organism-based. The following applies: dose 1-4 µg/ml. In a few lines:
as §2

The subject of assay [12] is Candida albicans. Nature of the assay: Antibiofilm activity against Candida albicans ATCC 28366 assessed as inhibition of morphogenesis at 1 to 4 ug/ml incubated for 4 hrs in spider medium by microscopic analysis. The assay is classed as functional, organism-based. Conditions: dose 1-4 µg/ml. The method, boiled down:
(§3)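 Yeast-form cells grown overnight in YPD at 30 °C. 50 µL inoculated into 5 mL hypha-inducing medium (e.g., Spider: 1% nutrient broth, 1% mannitol, 0.2% K2HPO4, pH 7.2) containing two-fold dilutions, then 4 h at 37 °C. At least 100 cells per replicate counted as hypha (pseudohyphae and intermediates included) or yeast. Compound-free control for maximal conversion. At least two independent experiments in triplicate.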

The test system of assay [13] is Candida albicans. Nature of the assay: Antibiofilm activity against Candida albicans ATCC 28366 at 48 ug/ml incubated for 24 to 48 hrs by crystal violet staining based absorbance spectrometry analysis. The assay is classed as functional, organism-based. Conditions: dose 48.0 µg/ml, time 24-48 hrs. The method, boiled down: as §1
The test system of assay [14] is Candida albicans. Nature of the assay: Antibiofilm activity against Candida albicans ATCC 28366 assessed as inhibition of morphological switching at 8 ug/ml incubated for 4 hrs in YPD medium with fetal bovine serum by microscopic analysis. The assay is classed as functional, organism-based. Conditions: dose 8.0 µg/ml. In a few lines: as §3
For assay [15], the system named is Candida albicans. Nature of the assay: Antibiofilm activity against Candida albicans ATCC 28366 assessed as inhibition of N-acetylglucosamine induced morphological switching at 8 ug/ml incubated for 4 hrs by microscopic analysis. The following applies: dose 8.0 µg/ml. The assay is classed as functional, organism-based. In a few lines: as §3
Assay [16] deals with Candida albicans. Nature of the assay: Antibiofilm activity against Candida albicans LAM-1 assessed as reduction in fungal growth at 8 ug/ml incubated for 4 hrs in spider medium by plate count determination. Conditions: dose 8.0 µg/ml. The assay is classed as functional, organism-based. The method, boiled down: as §2
Assay [17] deals with Candida albicans. The experiment in a line: Antibiofilm activity against Candida albicans LAM-1 assessed as inhibition of morphogenesis at 8 ug/ml incubated for 4 hrs in spider medium by microscopic analysis. The assay is classed as functional, organism-based. The following applies: dose 8.0 µg/ml. In a few lines:
as §3

The test system of assay [18] is Candida albicans. Nature of the assay: Antibiofilm activity against Candida albicans ATCC 28366 assessed as reduction in fungal growth at 8 ug/ml incubated for 4 hrs in spider medium by plate count determination. Format: functional, organism-based. Conditions: dose 8.0 µg/ml. The method, boiled down: as §2
Assay [19] concerns Candida albicans. The experiment in a line: Antibiofilm activity against Candida albicans ATCC 28366 assessed as inhibition of filamentation at 8 ug/ml incubated for 4 hrs in Lee's medium by microscopic analysis. Format: functional, organism-based. Conditions: dose 8.0 µg/ml. The method, boiled down: as §3
The test system of assay [20] is Candida albicans. Nature of the assay: Antibiofilm activity against Candida albicans ATCC 28366 assessed as inhibition of nitrogen deprivation induced morphological switching at 8 ug/ml incubated for 4 hrs in SLAD media by microscopic analysis. Format: functional, organism-based. The following applies: dose 8.0 µg/ml. The method, boiled down:
as §3

Assay [21] deals with Candida albicans. The experiment in a line: Antibiofilm activity against Candida albicans ATCC 28366 assessed as inhibition of morphogenesis at 8 ug/ml incubated for 4 hrs in spider medium by microscopic analysis. The following applies: dose 8.0 µg/ml. The assay is classed as functional, organism-based. In a few lines: as §3

In brackets after ≈: the same amount, converted by molar mass. Activity calls are given as the source filed them. No cut-off for these calls is given here.

As for `CN1C[C@H](Cc2ccc(OCc3ccccc3)cc2)N(C)C[C@@H]1Cc1ccc(OCc2ccccc2)cc1`, the outcome with Candida albicans [1] and with Candida albicans [2] was inactive.

Take `c1ccc(COc2ccc(C[C@@H]3CN[C@@H](Cc4ccccc4)CN3)cc2)cc1`: the result in the assay on Candida albicans [3] and in the assay with Candida albicans [4] was inactive. The inhibition entry in the assay with Candida albicans [5] is “Active”. In addition, the MIC (as a rule, the lowest concentration found to suppress growth) in the assay on Candida albicans [6] is above 128 mg/L.

As to `Oc1ccc(C[C@@H]2CN[C@H](Cc3ccccc3)CN2)cc1`, the outcome in the assay with Candida albicans [1], in the assay with Candida albicans [4] and in the assay on Candida albicans [2] was inactive.

As for `CN1C[C@H](Cc2ccc(O)cc2)N(C)C[C@@H]1Cc1ccc(O)cc1`, the outcome in the assay with Candida albicans [1] and with Candida albicans [2] was inactive.

Take `Oc1ccc(C[C@H]2CN[C@@H](Cc3ccccc3)CN2)cc1`: the outcome in the assay with Candida albicans [1], with Candida albicans [4] and with Candida albicans [2] was inactive.

For `CN1C[C@@H](Cc2ccccc2)N(C)C[C@H]1Cc1ccccc1`, the outcome in the assay with Candida albicans [7] was inactive.

For `CN1C[C@H](Cc2ccccc2)N(C)C[C@@H]1Cc1ccccc1`, in the assay on Candida albicans [7], the outcome was inactive.

On to `c1ccc(C[C@H]2CN[C@H](Cc3ccccc3)CN2)cc1`, for which the outcome in the assay with Candida albicans [4] and in the assay with Candida albicans [7] was inactive.

Regarding `c1ccc(COc2ccc(C[C@@H]3CN[C@H](Cc4ccc(OCc5ccccc5)cc4)CN3)cc2)cc1`, the outcome in the assay on Candida albicans [4] was inactive. For the same compound, the MFC (commonly the lowest tested concentration that kills the fungus rather than only halting it) in the assay on Candida albicans [8] was found to be 24 mg/L (≈ 50.1 µM). The inhibition result in the assay on Candida albicans [9] was “Active”. The minimal inhibitory concentration (MIC) with Candida albicans [6] is 24 mg/L (≈ 50.1 µM).

For the compound `Oc1ccc(C[C@H]2CN[C@@H](Cc3ccc(O)cc3)CN2)cc1`, the outcome in the assay with Candida albicans [1], in the assay with Candida albicans [4] and with Candida albicans [2] was inactive.

Take `c1ccc(COc2ccc(C[C@H]3CN[C@H](Cc4ccccc4)CN3)cc2)cc1`: the outcome with Candida albicans [3] and with Candida albicans [4] was inactive. Besides, the inhibition result in the assay with Candida albicans [5] was “Active”.

Regarding `c1ccc(C[C@H]2CN[C@@H](Cc3ccccc3)CN2)cc1`, the outcome in the assay with Candida albicans [4] and with Candida albicans [7] was inactive.

`c1ccc(C[C@@H]2CN[C@H](Cc3ccccc3)CN2)cc1`: the result with Candida albicans [4] and with Candida albicans [7] was inactive.

Consider `CN1C[C@H](Cc2ccccc2)N(C)C[C@H]1Cc1ccccc1`, for which, in the assay on Candida albicans [7], the result was inactive.

`c1ccc(COc2ccc(C[C@H]3CN[C@@H](Cc4ccc(OCc5ccccc5)cc4)CN3)cc2)cc1`: the outcome in the assay on Candida albicans [4] was inactive. The MFC in the assay on Candida albicans [8] is 24 mg/L (≈ 50.1 µM). Besides, the inhibition result with Candida albicans [9] is “Active”. Further, in the assay on Candida albicans [6], the MIC came out at 24 mg/L (≈ 50.1 µM).

With `c1ccc(COc2ccc(C[C@@H]3CN[C@H](Cc4ccccc4)CN3)cc2)cc1`, the result in the assay with Candida albicans [10], in the assay on Candida albicans [3], in the assay on Candida albicans [4] and in the assay with Candida albicans [11] was inactive. In addition, the inhibition result in the assay on Candida albicans [5] and in the assay on Candida albicans [12] was “Active” each time.

As for `c1ccc(COc2ccc(C[C@H]3CN[C@H](Cc4ccc(OCc5ccccc5)cc4)CN3)cc2)cc1`, the result in the assay with Candida albicans [4] was inactive. The result in the assay on Candida albicans [13] was Active. Besides, the MIC in the assay with Candida albicans [6] was above 128 mg/L.

For the compound `Oc1ccc(C[C@@H]2CN[C@H](Cc3ccc(O)cc3)CN2)cc1`, the result in the assay on Candida albicans [1], with Candida albicans [4] and in the assay with Candida albicans [2] was inactive.

`CN1C[C@H](Cc2ccc(OCc3ccccc3)cc2)N(C)C[C@@H]1Cc1ccccc1`: the result in the assay on Candida albicans [1], in the assay with Candida albicans [16], with Candida albicans [2] and in the assay on Candida albicans [18] was inactive. For the same compound, the inhibition entry with Candida albicans [14], in the assay with Candida albicans [15], in the assay on Candida albicans [17], with Candida albicans [19], in the assay with Candida albicans [20] and in the assay on Candida albicans [21] was “inactive” each time.
